Values after ≈ are worked out from the molar mass of the structure shown.

The nature of test [1]: Selective index, ratio of IC50 for mouse L929 cells to MIC for Staphylococcus aureus ATCC 29213. An outline of the steps: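 Selectivity index calculated as L929 IC50 (μM) divided by S. aureus MIC (μM).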
Test [2] has as its system Staphylococcus aureus. Kind of test: Antibacterial activity against Staphylococcus aureus ATCC 29213 by broth microdilution assay. It is filed as functional. The procedure, abridged: (§1)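 Broth microdilution per CLSI guidelines; compounds dissolved in DMSO; single agents tested; growth inhibition read by eye; run in duplicate (table footnote states at least triplicates).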

The next test deals with L929. Nature of the test: Cytotoxicity against mouse L929 cells by MTS assay. The test is classed as cell-based. An outline of the steps: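 MTS assay on L929 mouse fibroblasts; IC50 reported as the average of three independent measurements.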
For the next test, the system named is Escherichia coli. Nature of the test: Antibacterial activity against Escherichia coli ATCC 25922 by broth microdilution assay. The test is classed as functional. An outline of the steps:
as §1
(Dilution methods test growth across graded concentrations, often in twofold steps.)

Test [3] relates to Staphylococcus aureus. Kind of test: Antibacterial activity against multidrug-resistant Staphylococcus aureus isolate 2516 by broth microdilution assay. The test is classed as functional. The procedure, abridged: (§2)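 Broth microdilution MIC per CLSI guidelines against clinical MRSA isolates, for β-lactams and test compound alone and in combination. Compounds were dissolved in DMSO. Growth was read by eye, in duplicate. FIC index = FIC(compound) + FIC(drug); synergy defined as FIC index ≤0.5.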

Test [4] deals with Staphylococcus aureus. Kind of test: Antibacterial activity against multidrug-resistant Staphylococcus aureus isolate 256 by broth microdilution assay. The test is classed as functional. The procedure, abridged: as §2
For test [5], the system named is Staphylococcus aureus. Nature of the test: Antibacterial activity against multidrug-resistant Staphylococcus aureus isolate 417 by broth microdilution assay. The test is classed as functional. An outline of the steps: as §2
The subject of test [6] is Staphylococcus aureus. Nature of the test: Antibacterial activity against multidrug-resistant Staphylococcus aureus isolate 85 by broth microdilution assay. The test is classed as functional. The procedure, abridged: as §2
The subject of test [7] is Staphylococcus aureus. Nature of the test: Antibacterial activity against multidrug-resistant Staphylococcus aureus isolate 2490 by broth microdilution assay. It is filed as functional. The procedure, abridged:
as §2

Test [8] concerns Staphylococcus aureus. Kind of test: Antibacterial activity against multidrug-resistant Staphylococcus aureus isolate 2224 by broth microdilution assay. The test is classed as functional. The procedure, abridged: as §2
Test [9] deals with Staphylococcus aureus. Nature of the test: Antibacterial activity against multidrug-resistant Staphylococcus aureus isolate 1136 by broth microdilution assay. It is filed as functional. An outline of the steps: as §2
Test [10] has as its system Staphylococcus aureus. Kind of test: Antibacterial activity against multidrug-resistant Staphylococcus aureus isolate 200 by broth microdilution assay. The test is classed as functional. The procedure, abridged: as §2
The subject of test [11] is Staphylococcus aureus. Kind of test: Antibacterial activity against multidrug-resistant Staphylococcus aureus isolate 1344 by broth microdilution assay. The test is classed as functional. An outline of the steps:
as §2

Test [12] concerns Staphylococcus aureus. Nature of the test: Antibacterial activity against multidrug-resistant Staphylococcus aureus isolate 3267 by broth microdilution assay. It is filed as functional. An outline of the steps:
as §2

In test [13] the test system is Staphylococcus aureus. Kind of test: Antibacterial activity against multidrug-resistant Staphylococcus aureus isolate 1449 by broth microdilution assay. It is filed as functional. The procedure, abridged:
as §2

Test [14] has as its system Staphylococcus aureus. Nature of the test: Antibacterial activity against multidrug-resistant Staphylococcus aureus isolate 3589 by broth microdilution assay. The test is classed as functional. An outline of the steps: as §2
For test [15], the system named is Staphylococcus aureus. Nature of the test: Antibacterial activity against multidrug-resistant Staphylococcus aureus isolate 2728 by broth microdilution assay. The test is classed as functional. The procedure, abridged: as §2
For test [16], the system named is Staphylococcus aureus. Kind of test: Antibacterial activity against multidrug-resistant Staphylococcus aureus isolate 1717 by broth microdilution assay. The test is classed as functional. The procedure, abridged: as §2
For test [17], the system named is Staphylococcus aureus. Nature of the test: Antibacterial activity against multidrug-resistant Staphylococcus aureus isolate 2973 by broth microdilution assay. It is filed as functional. An outline of the steps:
as §2

The test system of test [18] is Staphylococcus aureus. Nature of the test: Antibacterial activity against multidrug-resistant Staphylococcus aureus isolate 231 by broth microdilution assay. The test is classed as functional. An outline of the steps: as §2
Test [19] has as its system Staphylococcus aureus. Nature of the test: Antibacterial activity against multidrug-resistant Staphylococcus aureus isolate 254 by broth microdilution assay. It is filed as functional. An outline of the steps:
as §2

Test [20] has as its system Staphylococcus aureus. Nature of the test: Antibacterial activity against multidrug-resistant Staphylococcus aureus isolate 774 by broth microdilution assay. The test is classed as functional. The procedure, abridged:
as §2

The test system of test [21] is Staphylococcus aureus. Nature of the test: Antibacterial activity against multidrug-resistant Staphylococcus aureus isolate 2895 by broth microdilution assay. The test is classed as functional. An outline of the steps:
as §2

The test system of test [22] is Staphylococcus aureus. Nature of the test: Antibacterial activity against multidrug-resistant Staphylococcus aureus isolate 757 by broth microdilution assay. It is filed as functional. An outline of the steps:
as §2

Test [23] has as its system Staphylococcus aureus. Nature of the test: Antibacterial activity against multidrug-resistant Staphylococcus aureus isolate 3411 by broth microdilution assay. The test is classed as functional. An outline of the steps:
as §2

Test [24] concerns Staphylococcus aureus. Nature of the test: Antibacterial activity against multidrug-resistant Staphylococcus aureus isolate 358 by broth microdilution assay. The test is classed as functional. An outline of the steps: as §2
The test system of test [25] is Staphylococcus aureus. Kind of test: Antibacterial activity against multidrug-resistant Staphylococcus aureus isolate 1402 by broth microdilution assay. The test is classed as functional. The procedure, abridged:
as §2

Test [26] deals with Staphylococcus aureus. Nature of the test: Antibacterial activity against multidrug-resistant Staphylococcus aureus isolate 2919 by broth microdilution assay. It is filed as functional. The procedure, abridged: as §2
Test [27] relates to Staphylococcus aureus. Nature of the test: Antibacterial activity against multidrug-resistant Staphylococcus aureus isolate 3580 by broth microdilution assay. The test is classed as functional. An outline of the steps:
as §2

Test [28] relates to Staphylococcus aureus. Nature of the test: Antibacterial activity against multidrug-resistant Staphylococcus aureus isolate 1749 by broth microdilution assay. It is filed as functional. The procedure, abridged:
as §2

For test [29], the system named is Staphylococcus aureus. Kind of test: Antibacterial activity against multidrug-resistant Staphylococcus aureus isolate 2901 by broth microdilution assay. The test is classed as functional. An outline of the steps:
as §2

Test [30] concerns Staphylococcus aureus. Kind of test: Antibacterial activity against multidrug-resistant Staphylococcus aureus isolate 3332 by broth microdilution assay. The test is classed as functional. An outline of the steps:
as §2

Consider `CCCCCCCCNc1ccc(F)c(C(N)=O)c1F`, for which the “Selectivity Index” value in test [1] is recorded as more than 2. In addition, the MIC (commonly the lowest concentration that inhibits growth of the organism) is 50 µM (≈ 14.2 µg/mL) against Staphylococcus aureus [2] and more than 64 mg/L in the test on Escherichia coli. Besides, the IC50 – broadly, the concentration that inhibits the measured activity by half – in the test on L929 was more than 100 µM.
The corresponding values for `CCCCCOc1cccc(CNc2ccc(F)c(C(N)=O)c2F)c1` are 2, 50 µM (≈ 17.4 µg/mL), more than 64 mg/L and 87 µM.
With `COc1cccc(OC)c1C(=O)N[C@@H]1C(=O)N2[C@@H]1SC(C)(C)[C@@H]2C(=O)O` [METHICILLIN], the MIC turned out to be 64 mg/L (≈ 168 µM) in the test with Staphylococcus aureus [3]; 128 mg/L (≈ 336 µM) with Staphylococcus aureus [4]; 1020 mg/L (≈ 2690 µM) against Staphylococcus aureus [5]; 8 mg/L (≈ 21 µM) in the test on Staphylococcus aureus [6]; 1020 mg/L (≈ 2690 µM) with Staphylococcus aureus [7]; 16 mg/L (≈ 42.1 µM) with Staphylococcus aureus [8]. Besides, the MIC against Staphylococcus aureus [9] was 64 mg/L (≈ 168 µM); in the test on Staphylococcus aureus [10] it was 16 mg/L (≈ 42.1 µM); in the test with Staphylococcus aureus [11], 256 mg/L (≈ 673 µM); with Staphylococcus aureus [12], 64 mg/L (≈ 168 µM); in the test on Staphylococcus aureus [13], 8 mg/L (≈ 21 µM); against Staphylococcus aureus [14], 256 mg/L (≈ 673 µM). Also, the MIC in the test with Staphylococcus aureus [15] was 32 mg/L (≈ 84.1 µM); with Staphylococcus aureus [16], 16 mg/L (≈ 42.1 µM); against Staphylococcus aureus [17] it was 16 mg/L (≈ 42.1 µM); against Staphylococcus aureus [18], 1020 mg/L (≈ 2690 µM); with Staphylococcus aureus [19] it was 1020 mg/L (≈ 2690 µM); against Staphylococcus aureus [20], 16 mg/L (≈ 42.1 µM). The MIC in the test with Staphylococcus aureus [21] was found to be 64 mg/L (≈ 168 µM); in the test with Staphylococcus aureus [22], 64 mg/L (≈ 168 µM); against Staphylococcus aureus [23], 128 mg/L (≈ 336 µM); in the test on Staphylococcus aureus [24], 16 mg/L (≈ 42.1 µM); against Staphylococcus aureus [25], 32 mg/L (≈ 84.1 µM); with Staphylococcus aureus [26] it was 32 mg/L (≈ 84.1 µM). The MIC in the test with Staphylococcus aureus [27] worked out at 16 mg/L (≈ 42.1 µM); in the test on Staphylococcus aureus [28] it was 32 mg/L (≈ 84.1 µM); against Staphylococcus aureus [29] it was 256 mg/L (≈ 673 µM); in the test with Staphylococcus aureus [30] it was 128 mg/L (≈ 336 µM).
In the case of `CCCCOc1cccc(CNc2ccc(F)c(C(N)=O)c2F)c1`, the “Selectivity Index” value in test [1] came to 2. In addition, the figures for the MIC in the test on Staphylococcus aureus [2] and with Escherichia coli were 50 µM (≈ 16.7 µg/mL) and more than 64 mg/L, respectively. Besides, the midpoint of inhibition with L929, the IC50, lay at 99 µM.
Take `CCCCCCCCCOc1ccc(F)c(C(N)=O)c1F`: in test [1], the “Selectivity Index” value is given as 29. Moreover, the minimum inhibitory concentration (MIC) was 3.1 µM (≈ 0.928 µg/mL) against Staphylococcus aureus [2] and more than 64 mg/L against Escherichia coli. In the test with L929, this compound returned an IC50 of 90 µM.
The like results for `CCCCCCCCCNc1ccc(F)c(-c2nnn[nH]2)c1F` were, in that order, more than 2, 50 µM (≈ 16.2 µg/mL), more than 64 mg/L and more than 100 µM.
With `CCCCCCCCN(C)c1ccc(F)c(C(N)=O)c1F`, the “Selectivity Index” value in test [1] turned out to be 7. Also, the MIC in the test on Staphylococcus aureus [2] is 13 µM (≈ 3.88 µg/mL); with Escherichia coli it was more than 64 mg/L. Also, inhibition in the test on L929 was half-maximal at 92 µM (IC50).
For `Cc1onc(-c2ccccc2Cl)c1C(=O)N[C@@H]1C(=O)N2[C@@H]1SC(C)(C)[C@@H]2C(=O)O` [CLOXACILLIN], the MIC was found to be 16 mg/L (≈ 36.7 µM) with Staphylococcus aureus [3]; 8 mg/L (≈ 18.4 µM) against Staphylococcus aureus [4]; 64 mg/L (≈ 147 µM) in the test with Staphylococcus aureus [5]; 0.5 mg/L (≈ 1.15 µM) in the test with Staphylococcus aureus [6]; 2 mg/L (≈ 4.59 µM) with Staphylococcus aureus [7]; 8 mg/L (≈ 18.4 µM) in the test on Staphylococcus aureus [8]. Further, the MIC was 8 mg/L (≈ 18.4 µM) in the test on Staphylococcus aureus [9]; 1 mg/L (≈ 2.29 µM) against Staphylococcus aureus [10]; 16 mg/L (≈ 36.7 µM) against Staphylococcus aureus [11]; 4 mg/L (≈ 9.18 µM) with Staphylococcus aureus [12]; 1 mg/L (≈ 2.29 µM) against Staphylococcus aureus [13]; 32 mg/L (≈ 73.4 µM) against Staphylococcus aureus [14]. Also, the MIC against Staphylococcus aureus [15] came out at 1 mg/L (≈ 2.29 µM); in the test with Staphylococcus aureus [16], 0.5 mg/L (≈ 1.15 µM); in the test with Staphylococcus aureus [17], 16 mg/L (≈ 36.7 µM); against Staphylococcus aureus [18], 64 mg/L (≈ 147 µM); with Staphylococcus aureus [19], 32 mg/L (≈ 73.4 µM); in the test on Staphylococcus aureus [20], 2 mg/L (≈ 4.59 µM). Besides, the MIC is 8 mg/L (≈ 18.4 µM) against Staphylococcus aureus [21]; 8 mg/L (≈ 18.4 µM) in the test on Staphylococcus aureus [22]; 32 mg/L (≈ 73.4 µM) in the test with Staphylococcus aureus [23]; 1 mg/L (≈ 2.29 µM) against Staphylococcus aureus [24]; 2 mg/L (≈ 4.59 µM) with Staphylococcus aureus [25]; 4 mg/L (≈ 9.18 µM) against Staphylococcus aureus [26]. The MIC stood at 2 mg/L (≈ 4.59 µM) against Staphylococcus aureus [27], 0.5 mg/L (≈ 1.15 µM) against Staphylococcus aureus [28], 2 mg/L (≈ 4.59 µM) in the test with Staphylococcus aureus [29] and 8 mg/L (≈ 18.4 µM) in the test with Staphylococcus aureus [30].
`CCCCCCCCCN(C)c1ccc(F)c(C(N)=O)c1F`: in [1], the “Selectivity Index” value is on record as 19. Moreover, the values for the MIC against Staphylococcus aureus [2] and in the test on Escherichia coli were 3.1 µM (≈ 0.968 µg/mL) and more than 64 mg/L, respectively. The compound further registered an IC50 in the test on L929 of 60 µM.

The values above are taken from ChEMBL document CHEMBL4330069, “Boosting the efficacy of anti-MRSA β-lactam antibiotics via an easily accessible, non-cytotoxic and orally bioavailable FtsZ inhibitor” (Eur J Med Chem, 2019).
